Reference: PMC3253552 (Biochemical and Biophysical Research Communications, 2011)
Bridge positions count the residues as written; N and C are the ends. Square brackets hold non-standard residues; d marks the D form. Peptide text beside a SMILES is read from it. R8 = C=CCCCCCC[C@@](C)(N)C(=O)O; S5 = C=CCCC[C@](C)(N)C(=O)O

Key:
[1] = system: chymotrypsin; test: Peptide proteolysis by chymotrypsin, loss of intact peptide by MALDI-TOF MS; type: in vitro ADME; conditions: pH 7
[2] = system: pepsin; test: Peptide proteolysis by pepsin, loss of intact peptide by MALDI-TOF MS; type: in vitro ADME; conditions: for susceptibility to proteolysis by pepsin (in words): pepsin 0.5 μg/ml, 10% acetic acid pH 2, peptide 500 μg/ml, 37°C, MALDI-TOF MS; for remaining at 24 h, 500 μg/ml: pepsin, pH 2
[3] = target: human ABCA1 (Homo sapiens, UniProt O95477); test: Cholesterol efflux from ABCA1 transfected BHK cells; type: cell-based; conditions: [3H] cholesterol, 18 h with peptide
human ABCA1, sequence (O95477 whole entry): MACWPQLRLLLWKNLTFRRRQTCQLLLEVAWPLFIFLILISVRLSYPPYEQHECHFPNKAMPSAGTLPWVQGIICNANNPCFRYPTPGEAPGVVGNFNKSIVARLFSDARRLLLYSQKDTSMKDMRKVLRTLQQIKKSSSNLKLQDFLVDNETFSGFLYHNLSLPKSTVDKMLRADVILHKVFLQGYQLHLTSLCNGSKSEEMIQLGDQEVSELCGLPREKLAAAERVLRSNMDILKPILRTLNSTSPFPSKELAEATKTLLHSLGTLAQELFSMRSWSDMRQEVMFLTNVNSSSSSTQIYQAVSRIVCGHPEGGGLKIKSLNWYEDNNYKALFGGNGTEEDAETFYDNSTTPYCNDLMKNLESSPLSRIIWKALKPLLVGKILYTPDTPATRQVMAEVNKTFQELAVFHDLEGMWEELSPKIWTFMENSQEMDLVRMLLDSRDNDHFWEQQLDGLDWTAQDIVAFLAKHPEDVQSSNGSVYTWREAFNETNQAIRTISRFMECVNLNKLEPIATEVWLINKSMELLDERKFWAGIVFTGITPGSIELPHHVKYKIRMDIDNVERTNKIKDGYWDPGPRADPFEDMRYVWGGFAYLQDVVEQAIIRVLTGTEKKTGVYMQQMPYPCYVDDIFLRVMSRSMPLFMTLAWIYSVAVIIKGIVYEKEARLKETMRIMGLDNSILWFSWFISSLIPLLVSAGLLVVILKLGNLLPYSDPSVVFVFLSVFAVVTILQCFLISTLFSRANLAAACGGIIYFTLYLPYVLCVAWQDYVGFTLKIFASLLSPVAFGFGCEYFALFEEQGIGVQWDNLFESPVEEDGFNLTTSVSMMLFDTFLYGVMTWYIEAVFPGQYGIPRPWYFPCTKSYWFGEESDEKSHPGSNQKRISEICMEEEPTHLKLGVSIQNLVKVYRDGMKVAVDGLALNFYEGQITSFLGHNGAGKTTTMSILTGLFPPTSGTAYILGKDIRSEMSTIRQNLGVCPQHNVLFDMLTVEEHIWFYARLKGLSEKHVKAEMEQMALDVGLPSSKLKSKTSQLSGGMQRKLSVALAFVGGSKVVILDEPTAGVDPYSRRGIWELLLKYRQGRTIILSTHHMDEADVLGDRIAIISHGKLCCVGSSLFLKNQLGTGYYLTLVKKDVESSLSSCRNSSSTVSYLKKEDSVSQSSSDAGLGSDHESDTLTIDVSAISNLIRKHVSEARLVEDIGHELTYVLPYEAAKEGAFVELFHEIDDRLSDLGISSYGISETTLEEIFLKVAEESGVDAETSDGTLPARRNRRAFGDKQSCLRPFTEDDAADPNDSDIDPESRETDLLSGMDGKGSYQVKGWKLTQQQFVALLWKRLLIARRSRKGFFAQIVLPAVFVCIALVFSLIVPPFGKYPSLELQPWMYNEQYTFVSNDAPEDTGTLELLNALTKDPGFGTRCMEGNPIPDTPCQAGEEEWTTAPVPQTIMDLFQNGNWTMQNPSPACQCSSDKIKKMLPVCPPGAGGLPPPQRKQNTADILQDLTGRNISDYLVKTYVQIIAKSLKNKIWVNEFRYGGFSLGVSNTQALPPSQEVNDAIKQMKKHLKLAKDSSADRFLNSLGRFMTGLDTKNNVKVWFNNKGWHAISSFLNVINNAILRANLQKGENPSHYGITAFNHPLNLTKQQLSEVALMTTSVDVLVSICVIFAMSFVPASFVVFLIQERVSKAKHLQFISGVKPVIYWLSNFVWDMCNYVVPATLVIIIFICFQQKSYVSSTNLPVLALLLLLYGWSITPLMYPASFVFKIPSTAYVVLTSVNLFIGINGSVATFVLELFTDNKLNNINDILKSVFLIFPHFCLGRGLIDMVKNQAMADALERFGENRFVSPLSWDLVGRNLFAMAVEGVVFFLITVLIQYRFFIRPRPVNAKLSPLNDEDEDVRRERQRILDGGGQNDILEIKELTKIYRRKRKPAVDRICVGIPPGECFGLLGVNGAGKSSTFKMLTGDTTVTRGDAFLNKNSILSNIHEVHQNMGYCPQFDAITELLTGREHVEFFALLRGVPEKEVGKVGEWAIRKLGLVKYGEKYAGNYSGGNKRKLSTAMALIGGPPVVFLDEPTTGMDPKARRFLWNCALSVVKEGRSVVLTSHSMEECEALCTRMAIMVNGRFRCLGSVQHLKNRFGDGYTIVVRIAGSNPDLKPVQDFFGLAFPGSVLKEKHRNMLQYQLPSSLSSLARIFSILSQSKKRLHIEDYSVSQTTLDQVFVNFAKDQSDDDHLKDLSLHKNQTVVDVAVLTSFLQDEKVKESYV

[4] = CD spectroscopy of peptide helicity and thermostability; type: physicochemical; conditions: peptide 0.1 mg/mL in sodium phosphate buffer pH 7.4, 24°C
How it was run: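 Peptide at 0.1 mg/mL in sodium phosphate buffer, pH 7.4, in a quartz cuvette with 0.2 cm path length. Far-UV CD spectra were scanned from 185 to 240 nm at 24°C. Signal was normalised to mean residue ellipticity to estimate helical content. For thermostability, ellipticity was followed while temperature was raised from 10 to 90°C.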

[5] = cited from earlier work

Compound | remaining at 24 h, 500 μg/ml [1] [%] | susceptibility to proteolysis by pepsin (in words) [2] | remaining at 24 h, 500 μg/ml [2] [%] | increase in cholesterol efflux by the ABCA1 transporter compared to A10 [3] [fold] | helicity in aqueous buffer at 24°C [4] [%] | helicity when associated with lipids ([5]; apoA-I associated with lipids) | helicity in the lipid-free state ([5]; lipid-free apoA-I)
CC(=O)N[C@H](C(=O)N[C@@H](CC(C)C)C(=O)N[C@@H](CC(=O)O)C(=O)N[C@@H](CO)C(=O)N[C@@H](Cc1ccccc1)C(=O)N[C@@H](CCCCN)C(=O)N[C@H](C(=O)N[C@@H](CO)C(=O)N[C@@]1(C)CCCC=CCCC[C@@](C)(C(=O)N[C@@H](CCC(=O)O)C(=O)N[C@@H](CCC(=O)O)C(=O)N[C@@H](Cc2ccc(O)cc2)C(=O)N[C@H](C(=O)N[C@@H](CCCCN)C(=O)N[C@@H](CCCCN)C(=O)N[C@@H](CC(C)C)C(=O)N[C@@H](CC(N)=O)C(=O)N[C@H](C(=O)N[C@@H](CCC(N)=O)C(N)=O)[C@@H](C)O)[C@@H](C)O)NC(=O)[C@H](C)NC(=O)[C@H](CO)NC(=O)[C@H](CC(C)C)NC1=O)C(C)C)C(C)C [S1A10] (Ac-VLDSFKVS[S5]LSA[S5]EEYTKKLNTQ-NH2; staple 9-13) | 0.6 | resistant to proteolysis | 0.4 | > 10 | 62 | – | –
CC(=O)N[C@H](C(=O)N[C@@H](CC(C)C)C(=O)N[C@@H](CC(=O)O)C(=O)N[C@@H](CO)C(=O)N[C@@H](Cc1ccccc1)C(=O)N[C@@H](CCCCN)C(=O)N[C@H](C(=O)N[C@@H](CO)C(=O)N[C@]1(C)CCCCCCC=CCCC[C@@](C)(C(=O)N[C@H](C(=O)N[C@@H](CCCCN)C(=O)N[C@@H](CCCCN)C(=O)N[C@@H](CC(C)C)C(=O)N[C@@H](CC(N)=O)C(=O)N[C@H](C(=O)N[C@@H](CCC(N)=O)C(N)=O)[C@@H](C)O)[C@@H](C)O)NC(=O)[C@H](CCC(=O)O)NC(=O)[C@H](CCC(=O)O)NC(=O)[C@H](CC(C)C)NC(=O)[C@H](C)NC(=O)[C@H](CO)NC(=O)[C@H](CC(C)C)NC1=O)C(C)C)C(C)C [S2A10] (Ac-VLDSFKVS[R8]LSALEE[S5]TKKLNTQ-NH2; staple 9-16) | 3.8 | resistant to proteolysis | 12.2 | > 10 | 97 | – | –
apoA-I: full length apolipoprotein, the main protein on High Density Lipoproteins | – | – | – | – | – | over 67% | about 48%
